The species named for one test is Homo sapiens. Briefly: Selectivity ratio of EC50 for PKCdelta (unknown origin) expressed in human LNCAP cells harboring GFP-tagged RasGRP1 to EC50 for GFP-tagged RasGRP1 (unknown origin) expressed in human LNCAP cells assessed as ERK1/2 phosphorylation. In kind it is cell-based.
The target of test [1] is T1, Protein kinase C delta type (Homo sapiens, UniProt Q05655). The experiment in a line: Activation of PKCdelta (unknown origin) expressed in human LNCAP cells harboring GFP-tagged RasGRP1 assessed as phosphorylation at ser299 residues after 30 mins by immunoblot method. In kind it is cell-based. A digest of the protocol:
(§1)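 PKCδ activation read as phospho-S299 on western blots of lysates (50 µg protein, 10% SDS-PAGE, milk blocking, anti-PKCδS299 overnight). Cells: GFP-RasGRP1/3-transfected HEK293 or LNCaP, or Ramos, treated 30 min at 37 °C with half-log doses (maximum 10 µM), 1000 nM PMA or DMSO. Scanned intensities normalized to 1000 nM PMA; EC50 mean ± SEM, n = 3; values above 10 µM extrapolated.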
Background: In western blotting, separated proteins are transferred to a membrane and probed.

Test [2] addresses T1, Protein kinase C delta type. The experiment in a line: Activation of PKCdelta (unknown origin) expressed in HEK293 cells harboring GFP-tagged RasGRP1 assessed as phosphorylation at ser299 residues after 30 mins by immunoblot method. In kind it is cell-based. A digest of the protocol: as §1
The target in test [3] is T2, RAS guanyl-releasing protein 1 (Homo sapiens, UniProt O95267).
T2 sequence (O95267 whole entry): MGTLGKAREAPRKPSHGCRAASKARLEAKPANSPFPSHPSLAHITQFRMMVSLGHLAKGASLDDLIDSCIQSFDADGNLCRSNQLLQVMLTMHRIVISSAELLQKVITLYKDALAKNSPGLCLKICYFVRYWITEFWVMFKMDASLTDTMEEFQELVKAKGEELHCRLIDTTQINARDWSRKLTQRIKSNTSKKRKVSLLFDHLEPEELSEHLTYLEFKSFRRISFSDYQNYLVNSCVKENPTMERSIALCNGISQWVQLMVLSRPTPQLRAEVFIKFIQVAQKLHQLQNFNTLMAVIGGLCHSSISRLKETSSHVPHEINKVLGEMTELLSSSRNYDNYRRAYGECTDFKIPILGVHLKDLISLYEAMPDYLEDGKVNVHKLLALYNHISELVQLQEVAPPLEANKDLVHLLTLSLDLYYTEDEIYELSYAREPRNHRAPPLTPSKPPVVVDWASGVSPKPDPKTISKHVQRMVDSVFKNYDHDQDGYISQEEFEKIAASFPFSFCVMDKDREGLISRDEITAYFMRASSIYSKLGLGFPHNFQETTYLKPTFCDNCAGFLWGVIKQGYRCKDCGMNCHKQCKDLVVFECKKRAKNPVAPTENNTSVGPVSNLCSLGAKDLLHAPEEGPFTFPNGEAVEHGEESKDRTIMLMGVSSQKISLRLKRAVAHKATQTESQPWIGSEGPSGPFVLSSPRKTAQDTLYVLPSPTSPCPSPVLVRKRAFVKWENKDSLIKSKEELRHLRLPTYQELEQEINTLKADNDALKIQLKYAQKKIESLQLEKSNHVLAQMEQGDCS
Briefly: Activation of GFP-tagged RasGRP1 (unknown origin) expressed in HEK293 cells after 30 mins by immunoblot method. It is filed as cell-based. A digest of the protocol: (§2)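 Cells expressing GFP-RasGRP1/3 (HEK293 or LNCaP, 48 h after plating, transfected; expression checked by fluorescence 24-48 h later) or Ramos with endogenous RasGRP3 treated with half-log increasing concentrations (max 10 µM), 1000 nM PMA or DMSO, 37 °C, 30 min, 5% CO2. RasGTP by Raf1 RBD bead pulldown and anti-Pan-Ras immunoblot; pERK by western blot. Band intensities normalized to 1000 nM PMA; EC50 from n = 3.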

For test [4], the target named is T1, Protein kinase C delta type. The experiment in a line: Activation of PKCdelta (unknown origin) expressed in human LNCAP cells harboring GFP-tagged RasGRP3 assessed as phosphorylation at ser299 residues after 30 mins by immunoblot method. In kind it is cell-based. A digest of the protocol: as §1
For test [5], the target named is T2, RAS guanyl-releasing protein 1. Briefly: Activation of GFP-tagged RasGRP1 (unknown origin) expressed in human LNCAP cells after 30 mins by immunoblot method. It is filed as cell-based. In a few lines:
as §2

The target in test [6] is T3, Ras guanyl-releasing protein 3 (Homo sapiens, UniProt Q8IV61).
T3 sequence (Q8IV61 whole entry): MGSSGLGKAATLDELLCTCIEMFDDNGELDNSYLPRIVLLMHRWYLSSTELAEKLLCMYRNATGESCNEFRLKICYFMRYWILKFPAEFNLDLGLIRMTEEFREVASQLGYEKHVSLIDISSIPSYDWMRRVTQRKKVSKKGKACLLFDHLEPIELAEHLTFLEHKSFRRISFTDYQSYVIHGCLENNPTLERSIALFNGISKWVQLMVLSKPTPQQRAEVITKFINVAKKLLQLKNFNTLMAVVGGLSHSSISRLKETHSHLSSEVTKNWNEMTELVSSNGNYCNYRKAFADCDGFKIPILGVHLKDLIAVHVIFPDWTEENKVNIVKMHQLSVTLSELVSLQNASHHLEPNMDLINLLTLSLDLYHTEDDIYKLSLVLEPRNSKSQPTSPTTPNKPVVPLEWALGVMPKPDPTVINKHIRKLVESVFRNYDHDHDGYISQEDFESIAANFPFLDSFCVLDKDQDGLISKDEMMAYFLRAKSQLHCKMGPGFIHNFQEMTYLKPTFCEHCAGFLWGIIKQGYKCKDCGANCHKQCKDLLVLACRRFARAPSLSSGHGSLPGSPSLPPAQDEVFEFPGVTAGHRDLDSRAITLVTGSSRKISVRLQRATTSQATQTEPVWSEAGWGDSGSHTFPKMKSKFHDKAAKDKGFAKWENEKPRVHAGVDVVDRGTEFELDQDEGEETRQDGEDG
Briefly: Activation of GFP-tagged RasGRP3 (unknown origin) expressed in human LNCAP cells after 30 mins by immunoblot method. In kind it is cell-based. A digest of the protocol: as §2

In test [7] the target is Protein kinase C alpha type (Homo sapiens, UniProt P17252). Briefly: Displacement of [3H]PDBu from full length recombinant human PKCalpha expressed in baculovirus expression system after 5 mins by scintillation counting. A digest of the protocol:
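Competition of [3H]PDBu binding by polyethylene glycol precipitation, with 100 µg/ml phosphatidylserine and ≤0.003% Triton X-100, 5 min at 37 °C. Proteins: full-length purified human PKCα, PKCε; full-length RasGRP1; MBP-RasGRP3 from E. coli BL21(DE3) induced with 0.3 mM IPTG 6 h at room temperature. Ki mean ± SEM of ≥2 experiments, triplicate points.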
(In general: In a radioligand displacement assay an active substance lowers the binding of a labelled ligand.)

T1 sequence (Q05655 whole entry): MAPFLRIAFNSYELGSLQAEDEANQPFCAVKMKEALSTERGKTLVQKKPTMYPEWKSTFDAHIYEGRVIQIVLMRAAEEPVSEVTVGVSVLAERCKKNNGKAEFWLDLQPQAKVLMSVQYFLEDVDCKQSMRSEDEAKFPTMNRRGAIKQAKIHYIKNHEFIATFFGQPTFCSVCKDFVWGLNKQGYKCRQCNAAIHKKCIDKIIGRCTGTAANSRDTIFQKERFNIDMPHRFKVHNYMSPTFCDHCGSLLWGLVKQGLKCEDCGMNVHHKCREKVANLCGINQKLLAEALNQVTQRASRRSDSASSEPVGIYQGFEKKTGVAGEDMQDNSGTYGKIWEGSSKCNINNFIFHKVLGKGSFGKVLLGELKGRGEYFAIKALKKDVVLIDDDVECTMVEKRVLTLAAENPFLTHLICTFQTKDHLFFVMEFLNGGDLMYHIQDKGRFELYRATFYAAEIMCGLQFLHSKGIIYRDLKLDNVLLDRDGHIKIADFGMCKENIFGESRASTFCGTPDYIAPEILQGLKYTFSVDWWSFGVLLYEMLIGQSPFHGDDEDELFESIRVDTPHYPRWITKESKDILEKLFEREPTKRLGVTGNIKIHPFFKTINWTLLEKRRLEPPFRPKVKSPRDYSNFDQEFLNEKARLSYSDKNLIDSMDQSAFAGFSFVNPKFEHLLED

For `Cn1cc(/C=C2\CC(CO)(COC(=O)C(C)(C)C)OC2=O)c2ccccc21` (stereo not drawn), in the test filed under Homo sapiens, the Ratio EC50 was determined as 2.2. For the same compound, the EC50 in test [1] is 8030 nM; in test [2], 12600 nM; in test [3] it was 860 nM; in test [4], 8280 nM; in test [5], 970 nM; in test [6], 640 nM. Besides, the inhibition constant (Ki) in test [7] is 127 nM.

Usually EC50 stands for the midpoint of the concentration-response curve. The Ki is a measure of affinity in units of concentration, obtained from inhibition or displacement.

Values taken from ChEMBL document CHEMBL4130626, “α-Arylidene Diacylglycerol-Lactones (DAG-Lactones) as Selective Ras Guanine-Releasing Protein 3 (RasGRP3) Ligands” (J Med Chem, 2018).
